# In ChEMBL document CHEMBL4321838, “Drug Design Targeting T-Cell Factor-Driven Epithelial-Mesenchymal Transition as a Therapeutic Strategy for Colorectal Cancer” (J Med Chem, 2019):
# pEC50, pIC50: −log10 of the molar value. Active and inactive are the calls of the source.
# How the values were obtained:
# [1] = molecular target: T1, DNA topoisomerase 2-alpha (Homo sapiens, UniProt P11388); test: Inhibition of human topoisomerase 2alpha mediated decatenation at 30 uM using kDNA as susbtrate preincubated for 20 mins followed by substrate and ATP addition and measured after 1 hr by ethidium bromide staining based gel electrophoresis method relative to control
# Outline: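 Human TOP2A (3 U) preincubated 20 min at 37 °C with compound at 30 μM in 1.2% DMSO. Reaction started with 2 mM ATP and 35 ng kDNA and run 1 h at 37 °C. Products resolved on 0.8% agarose in TBE with 0.2 μg/mL ethidium bromide; decatenated bands compared with vehicle.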
# [2] = Metabolic stability in CD-1 mouse inactive microsomes incubated for 1 hr by LC-MS/MS analysis; assay type: ADME, Microsome
# [3] = molecular target: T1, DNA topoisomerase 2-alpha; test: Inhibition of human topoisomerase 2alpha mediated decatenation using kDNA as susbtrate preincubated for 20 mins followed by substrate and ATP addition and measured after 1 hr by ethidium bromide staining based gel electrophoresis method
# Outline: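 IC50 from decatenation gels: TOP2A at 4 U per reaction, compound as 2-fold serial dilutions from 58.6 nM to 30 μM, 20 min preincubation. Then 2 mM ATP plus 35 ng kDNA for 1 h at 37 °C. Gels were 0.8% agarose with ethidium bromide, with decatenated and catenated DNA marker lanes.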
# [4] = Drug metabolism in CD-1 mouse active microsomes assessed as CYP450-mediated oxidative phase 1 metabolite formation measured within 30 mins by LC-MS/MS analysis; assay type: ADME; details: 0.5 h
# [5] = Drug metabolism in CD-1 mouse active microsomes assessed as metabolite formation at rate of first-order kinetics by LC-MS/MS analysis; assay type: ADME, Microsome
# Mus musculus = test: Apparent volume of drug distribution in CD-1 mouse at 50 mg/kg, ip by LC-MS/MS analysis; assay type: ADME, organism-based; details: in vivo
# Outline: (§1)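 Female CD-1 mice, single IP injection at 50 mg/kg in 100% DMSO. Sampling from 0.25 to 24 h, three mice per time point (21 per compound). Heparinised blood was spun to plasma, mixed 1:1 with acidified acetonitrile (0.1% formic acid or 0.1% TFA depending on compound), centrifuged, then measured by LC-MS/MS.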
# [6] = Half life of terminal disposition phase in CD-1 mouse at 50 mg/kg, ip by LC-MS/MS analysis; assay type: ADME, organism-based; details: in vivo, read-out: t1/2lambda (converted); outline: as §1
# SW-620 [7] = test: Antiinvasive activity in human SW620 organoids transduced with NucLight-Red virus assessed as inhibition of cell invasion at 10 uM incubated for 72 hrs and measured after 72 hrs by matrigel based fluorescence analysis; assay type: functional
# Outline: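 NucLight-Red-labelled SW620 organoids treated 72 h at 10 μM in 0.1% DMSO, then dissociated. 5,000 live cells per well seeded in 50% Matrigel in the upper chamber of a migration plate, 0.5% FBS above and 20% FBS below. Invading cells tracked by bottom-side fluorescence over days, six replicates per condition.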
# [8] = Tmax in CD-1 mouse at 50 mg/kg, ip by LC-MS/MS analysis; assay type: ADME, organism-based; details: in vivo; outline: as §1
# [9] = Half life in CD-1 mouse microsomes measured up to 1 hr by LC-MS analysis; assay type: ADME, Microsome
# Outline: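 Female CD-1 mouse liver microsomes (0.5 mg/mL), substrate 1 μg/mL and 1.5 mM NADPH in 0.1 M phosphate buffer pH 7.4 at 37 °C. Samples taken from 0 to 60 min and quenched with an equal volume of acetonitrile. Parent compound remaining measured by LC-MS/MS without internal standard.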
# SW-620 [10] = test: Anticlonogenic activity against human SW620 cells assessed as loss of cancer stem cell stemness by measuring inhibition of colony formation at 10 uM incubated for 24 hrs followed by replating and measured after 7 days by clonogenic assay; assay type: functional, cell-based
# [11] = Cmax in CD-1 mouse at 50 mg/kg, ip by LC-MS/MS analysis; assay type: ADME, organism-based; set-up: dose 50 mg/kg, route intraperitoneal; details: in vivo; outline: as §1
# SW-620 [12] = test: Cytotoxicity against human SW620 organoids assessed as cell death with loss of membrane integrity after 72 hrs by CellTox Green assay; assay type: functional, cell-based; details: SW-620, 72 h
# Outline: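 SW620 tumor organoids exposed 72 h to inhibitor over 0–40 μM together with CellTox Green Express (0.5X). Whole-well mean fluorescence imaged (ex 488, em 500–550 nm). Normalised to lysis buffer as 0% viability and 0.4% DMSO as 100% viability.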
# [13] = Clearance in CD-1 mouse at 50 mg/kg, ip by LC-MS/MS analysis; assay type: ADME, organism-based; details: in vivo; outline: as §1
# [14] = Aqueous solubility of compound in PBS at 1 mg after 18 hrs by UV based analysis; assay type: physicochemical
# Outline: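 Undissolved material removed by centrifugation at 5,000g for 45 min. UV absorption compared with a fully saturated 1-propanol solution; solubility derived by linear regression.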
# [15] = molecular target: T1, DNA topoisomerase 2-alpha; test: Inhibition of topoisomerase 2alpha dependent TCF transcription in human SW620 organoids transduced with TOPflash luminescent reporter after 72 hrs by luciferase based TOPFlash reporter gene assay
# Outline: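 SW620 cells stably carrying pCDH-TOPflash-luc grown as organoids: 5,000 cells per U-bottom well in phenol red-free RPMI with 5% FBS and 2% Matrigel, 72 h. Inhibitor then applied 72 h. One-Glo luciferase and CellTiter-Glo 3D added 1:1. Luciferase signal normalised to viability, then to DMSO controls.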
# [16] = AUC(0 to t) in CD-1 mouse at 50 mg/kg, ip by LC-MS/MS analysis; assay type: ADME, organism-based; details: in vivo; outline: as §1
# [17] = molecular target: T1, DNA topoisomerase 2-alpha; test: Inhibition of topoisomerase 2alpha in human SW620 organoids transfected with VimPro-GFP reporter assessed as reversion of epithelial-mesenchymal transition by measuring reduction in vimentin expression up to 40 uM after 72 hrs by Hoechst 33342 staining based GFP reporter gene assay
# Outline: (§2)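 SW620 cells stably carrying VimPro-GFP or EcadPro-mCherry (puromycin selected) grown as organoids and dosed 72 h. Stained with 16 μM Hoechst 33342 for 1 h and imaged as 15 z-layers, 26.5 μm apart. Nuclei segmented and GFP- or mCherry-positive cells counted above background thresholds. Percent positive cells normalised to DMSO.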
# SW-620 [18] = test: Induction of early stage cell death in human SW620 organoids transfected with EcadPro-RFP reporter assessed as loss of RFP reporter activity at 40 uM at after 72 hrs by Hoechst 33342 staining based mCherryRFP reporter gene assay; details: sw-620, 72 h
# [19] = molecular target: T1, DNA topoisomerase 2-alpha; test: Inhibition of topoisomerase 2alpha in human SW620 organoids transfected with EcadPro-RFP reporter assessed as reversion of epithelial-mesenchymal transition by measuring increase in E-cadherin expression up to 40 uM after 72 hrs by Hoechst 33342 staining based mCherryRFP reporter gene assay; outline: as §2
# SW-620 [20] = test: Induction of apoptosis in human SW620 organoids assessed as increase in cleaved caspase 3/7 level at 40 uM after 72 hrs by caspase-glo 3/7 luminescence assay relative to control; assay type: functional
# Outline: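 SW620 cells, 2,000 per well in 384-well ultra-low attachment plates with 2% Matrigel, grown 72 h into organoids, then dosed 72 h. Caspase-Glo 3/7 reagent added 1:1 and shaken 30 min; luminescence read. Staurosporine served as positive control and 0.4% DMSO as negative control.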
# SW-620 [21] = test: Cytotoxicity against human SW620 organoids assessed as growth inhibition at 10 uM after 72 hrs by brightfield imaging of organoid volume
# T1 sequence (P11388 whole entry): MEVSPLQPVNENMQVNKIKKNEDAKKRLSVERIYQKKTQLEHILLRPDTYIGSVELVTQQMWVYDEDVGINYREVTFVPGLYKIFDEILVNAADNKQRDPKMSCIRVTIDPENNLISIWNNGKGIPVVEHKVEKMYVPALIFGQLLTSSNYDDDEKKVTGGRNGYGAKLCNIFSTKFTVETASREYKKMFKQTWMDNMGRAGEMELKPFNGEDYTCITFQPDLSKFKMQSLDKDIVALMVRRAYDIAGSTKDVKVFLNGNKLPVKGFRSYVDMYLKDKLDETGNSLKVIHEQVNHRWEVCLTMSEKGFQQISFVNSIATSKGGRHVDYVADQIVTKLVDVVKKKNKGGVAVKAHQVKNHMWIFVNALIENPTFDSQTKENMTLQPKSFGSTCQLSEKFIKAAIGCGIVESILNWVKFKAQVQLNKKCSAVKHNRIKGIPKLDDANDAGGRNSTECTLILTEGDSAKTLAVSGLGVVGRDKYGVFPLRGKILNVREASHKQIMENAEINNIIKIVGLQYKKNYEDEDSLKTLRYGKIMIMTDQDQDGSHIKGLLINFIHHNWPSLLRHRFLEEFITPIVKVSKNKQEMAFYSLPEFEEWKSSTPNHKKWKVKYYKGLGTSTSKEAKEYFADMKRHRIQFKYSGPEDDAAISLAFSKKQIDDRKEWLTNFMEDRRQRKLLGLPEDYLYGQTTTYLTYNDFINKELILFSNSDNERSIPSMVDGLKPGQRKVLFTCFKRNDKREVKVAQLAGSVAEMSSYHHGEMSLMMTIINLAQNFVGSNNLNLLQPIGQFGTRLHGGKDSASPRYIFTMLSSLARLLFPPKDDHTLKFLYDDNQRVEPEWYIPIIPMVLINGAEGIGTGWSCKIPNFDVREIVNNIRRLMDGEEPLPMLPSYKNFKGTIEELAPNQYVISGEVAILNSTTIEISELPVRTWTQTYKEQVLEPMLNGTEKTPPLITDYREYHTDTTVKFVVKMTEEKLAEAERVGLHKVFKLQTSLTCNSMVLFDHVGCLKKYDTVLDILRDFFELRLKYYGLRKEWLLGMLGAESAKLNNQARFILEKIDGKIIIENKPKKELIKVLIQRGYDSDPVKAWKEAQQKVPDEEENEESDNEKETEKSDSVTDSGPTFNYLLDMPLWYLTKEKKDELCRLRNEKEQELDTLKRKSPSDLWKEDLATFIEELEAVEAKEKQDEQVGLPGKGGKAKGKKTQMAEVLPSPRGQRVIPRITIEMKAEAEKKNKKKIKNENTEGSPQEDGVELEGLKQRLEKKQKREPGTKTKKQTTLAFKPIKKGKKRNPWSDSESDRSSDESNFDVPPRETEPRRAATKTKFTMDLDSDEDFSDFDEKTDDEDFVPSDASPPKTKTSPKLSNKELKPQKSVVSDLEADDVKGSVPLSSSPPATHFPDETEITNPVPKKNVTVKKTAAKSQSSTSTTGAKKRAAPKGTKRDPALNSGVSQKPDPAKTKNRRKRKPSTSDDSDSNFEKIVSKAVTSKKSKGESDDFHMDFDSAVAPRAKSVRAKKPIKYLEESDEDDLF
smiles,measurement,setting,value
CC(=O)Nc1cccc(-c2ccnc3c(O)c(NC(C)=O)ccc23)c1,inhibition,[1],3%
CC(=O)Nc1ccc2c(-c3cc4ccccc4s3)ccnc2c1O,inhibition,[1],0%
CC(=O)Nc1ccc2c(-c3cccc(C(F)(F)F)c3)ccnc2c1O,Stability,[2],Stable
same,inhibition,[1],97%
same,pIC50,[3],5.47
same,Drug metabolism,[4],Metabolite_Notdetected
same,Drug metabolism,[5],Metabolite_Detected
O=C(CCN1CCOCC1)Nc1ccc2c(-c3cc4ccccc4o3)ccnc2c1O,Stability,[2],Stable
same,Vz,Mus musculus,32 L/kg
same,inhibition,[1],83%
same,half-life,[6],358 min
same,inhibition,SW-620 [7],Active
same,Tmax,[8],15 min
same,t1/2,[9],14 min
same,inhibition,SW-620 [10],Active
same,Cmax,[11],6830 ng/mL
same,Drug metabolism,[4],Metabolite_Notdetected
same,Drug metabolism,[5],Metabolite_Detected
same,pEC50,SW-620 [12],4.76
same,CL/F,[13],61.8 mL/min/kg
same,solubility thermodynamic at 18 h,[14],1160 µg/mL
same,pIC50,[15],5.60
same,AUC(0-t),[16],12900 ng·h/mL
CC(=O)Nc1ccc2c(-c3cccc(O)c3)ccnc2c1O,inhibition,[1],0%
CC(=O)Nc1ccc2c(-c3ccoc3)ccnc2c1O,inhibition,[1],86%
same,inhibition,SW-620 [7],Active
same,inhibition,SW-620 [10],Active
same,pEC50,SW-620 [12],< 4.52
same,pIC50,[15],5.77
CC(=O)Nc1ccc2c(-c3cc(C(F)(F)F)ccc3O)ccnc2c1O,inhibition,[1],100%
CC(=O)Nc1ccc2c(-c3cncnc3)ccnc2c1O,inhibition,[1],0%
CC(=O)Nc1ccc2c(-c3ccc(F)cc3)ccnc2c1O,inhibition,[1],1%
COc1c(NC(C)=O)cc(OC)c2c(-c3ccccc3NC(=O)c3ccccc3)ccnc12,inhibition,[1],0%
O=C(CN1CCOCC1)Nc1ccc2c(-c3cc(F)ccc3O)ccnc2c1O,inhibition,[1],4%
CC(=O)Nc1ccc2c(-c3cc(Cl)ccc3O)ccnc2c1O,inhibition,[1],0%
CC(C)(C)C(=O)Nc1ccc2c(-c3cc(F)ccc3O)ccnc2c1O,inhibition,[1],0%
CC(=O)Nc1ccc2c(-c3cccs3)ccnc2c1O,inhibition,[1],100%
same,pEC50,SW-620 [12],< 4.52
same,pIC50,[15],5.30
CC(=O)Nc1ccc2c(-c3ccco3)ccnc2c1O,inhibition,[1],0%
CC(=O)Nc1ccc(-c2ccnc3c(O)c(NC(C)=O)ccc23)cc1,Stability,[2],Stable
same,inhibition,[1],97%
same,inhibition,SW-620 [7],Active
same,pIC50,[3],5.72
same,inhibition,SW-620 [10],Active
same,Drug metabolism,[4],Metabolite_Notdetected
same,Drug metabolism,[5],Metabolite_Detected
same,pEC50,SW-620 [12],< 4.52
same,pIC50,[15],5.70
O=C(CN1CCOCC1)Nc1ccc2c(-c3cc4ccccc4o3)ccnc2c1O,Stability,[2],Stable
same,Vz,Mus musculus,69.3 L/kg
same,inhibition,[1],100%
same,half-life,[6],350 min
same,inhibition,[17],Active
same,Tmax,[8],15 min
same,Activity,SW-620 [18],Active
same,t1/2,[9],30.18 min
same,inhibition,[19],Active
same,Cmax,[11],1980 ng/mL
same,Drug metabolism,[4],Metabolite_Notdetected
same,Drug metabolism,[5],Metabolite_Detected
same,pEC50,SW-620 [12],4.66
same,CL/F,[13],137 mL/min/kg
same,solubility thermodynamic at 18 h,[14],45 µg/mL
same,fold change (FC),SW-620 [20],3
same,pIC50,[15],5.96
same,AUC(0-t),[16],5890 ng·h/mL
same,growth inhibition (GI),SW-620 [21],Active
CC(=O)Nc1ccccc1-c1ccnc2c(O)c(NC(C)=O)ccc12,inhibition,[1],1%
CC(=O)Nc1ccc2c(-c3cc4ccccc4o3)ccnc2c1O,Stability,[2],Stable
same,Vz,Mus musculus,108.9 L/kg
same,inhibition,[1],100%
same,half-life,[6],266 min
same,inhibition,SW-620 [7],Active
same,Tmax,[8],15 min
same,t1/2,[9],> 60 min
same,inhibition,SW-620 [10],Active
same,Cmax,[11],707 ng/mL
same,Drug metabolism,[4],Metabolite_Notdetected
same,Drug metabolism,[5],Metabolite_Detected
same,pEC50,SW-620 [12],< 4.52
same,CL/F,[13],283 mL/min/kg
same,solubility thermodynamic at 18 h,[14],28 µg/mL
same,pIC50,[15],6.00
same,AUC(0-t),[16],2840 ng·h/mL
CC(=O)Nc1ccc2c(-c3ccc(C(F)(F)F)cc3)ccnc2c1O,inhibition,[1],97%
CC(C)(C)C(=O)Nc1ccc2c(-c3ccccc3)ccnc2c1O,inhibition,[1],97%
same,inhibition,SW-620 [7],Active
same,pIC50,[3],5.89
same,inhibition,SW-620 [10],Active
same,pEC50,SW-620 [12],< 4.52
same,pIC50,[15],5.33
COc1c(NC(C)=O)ccc2c(-c3cc(F)ccc3O)ccnc12,inhibition,[1],0%
COc1ccc(F)cc1-c1ccnc2c(OC)c(NC(C)=O)ccc12,inhibition,[1],0%
CC(=O)Nc1ccc2c(-c3cccc(F)c3)ccnc2c1O,inhibition,[1],100%
CC(=O)Nc1ccccc1-c1ccnc2c(O)c(NC(=O)CCN3CCOCC3)ccc12,inhibition,[1],1%
